Laboratory results: ChEMBL document CHEMBL2396655, “Design, synthesis, and biological evaluation of (E)-N-aryl-2-arylethenesulfonamide analogues as potent and orally bioavailable microtubule-targeted anticancer agents” (J Med Chem, 2013)
Calls of active or inactive are those of the source. The calls are words filed in the database; no cut-off is given here.

Legend:
DU-145 [1] = experiment: Cell cycle arrest in human DU145 cells assessed as accumulation at G2/M phase at 0.005 uM after 24 hrs by propidium iodide staining-based FACS flow cytometric analysis; type: functional
Summary of the method: (§1)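 DU145 cells were plated at 1.0×10⁶ per dish in DMEM/10% FBS and treated 24 h later with increasing concentrations. After 24 h, attached and floating cells were pooled and fixed in ice-cold 70% ethanol for at least 24 h. Cells were stained with propidium iodide (50 μg/mL) plus RNase A for 30 min at 37 °C, then read on a FACScan with cell-cycle modelling.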

DU-145 [2] = experiment: Cell cycle arrest in human DU145 cells assessed as accumulation at subG1 phase at 0.005 to 0.02 uM after 24 hrs by propidium iodide staining-based FACS flow cytometric analysis; type: functional; summary of the method: as §1
[3] = Cytotoxicity against human HepG2 cells after 4 hrs by Alamar Blue assay; type: cell-based; details: read-out: LD50
Tubulin (Sus scrofa) = Tubulin (Sus scrofa) (UniProt P02554+P02550); experiment: Competitive binding affinity to pig brain tubulin vinblastine binding site at 0.1 to 100 uM after 1 hr by mass spectrophotometric analysis in presence of vinblastine
Summary of the method: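 Porcine brain tubulin (1.0 mg/mL) in PIPES 80 mM, MgCl₂ 2 mM, EGTA 0.5 mM, pH 6.9, at 37 °C. […] Competitor was 0.1–100 μM for 1 h. Unbound ligand in the 30 kDa ultrafiltrate was measured by MS. Runs were in triplicate; IC50 came from a Hill fit.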

Plasma = experiment: Plasma protein binding in human at 10 to 50 uM by equilibrium dialysis; type: ADME, cell-free
2008 = experiment: Resistance factor, ratio of GI50 for paclitaxel-resistant human 2008/17/4 cells to GI50 for human 2008 cells; type: functional
Mus musculus [4] = experiment: Toxicity in NCR-nu/nu mouse assessed as reduction in body weight at 20 mg/kg, ip treated 3 times a week for 2 weeks measured on alternate days for 14 days; type: organism-based; set-up: dose 20 mg/kg, route intraperitoneal; details: in vivo, 336 h
Summary of the method: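 Female athymic NCr-nu/nu mice bearing subcutaneous BT20 hind-leg tumors (~100–150 mm³) were given 20 mg/kg IP in DMSO (0.1 mL), 3 times a week for 2 weeks (N=8; vehicle N=7).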

NCI-H417 = experiment: Cytotoxicity against human NCI-N417 cells after 96 hrs by trypan blue exclusion assay; type: functional; details: NCI-H417, 96 h
Summary of the method: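 Cells grown in DMEM or RPMI with 10% FBS and 1 unit/mL penicillin-streptomycin, seeded in 12-well dishes at 2.5 ×10⁴ cells/mL/well. Compound added 24 h later at various concentrations. Viable cells counted by trypan blue exclusion from duplicate wells after 96 h. Value taken from dose-response curves of two independent experiments.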

Mus musculus [5] = experiment: Clearance in ICR mouse at 5 mg/kg, iv by LC-MS/MS analysis; type: ADME, organism-based; set-up: dose 5 mg/kg, route intravenous; details: in vivo
Summary of the method: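 Male ICR mice, 6–8 weeks old, N=3 per group. Single 5 mg/kg dose in NMP:PEG300:water (1:4:5 v/v), given as IV bolus or oral gavage. Serial arterial blood was drawn through a carotid cannula at 2–360 min. Plasma was protein-precipitated with acetonitrile containing internal standard and assayed by LC/MS/MS. Parameters were derived by noncompartmental analysis.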

## COc1cc(OC)c(/C=C/S(=O)(=O)Nc2ccc(OC)c(N)c2)c(OC)c1
DU-145 [1]
  Activity: Active
DU-145 [2]
  Activity: Active
[3]
  CC50 at 4 h: > 1 mM
Tubulin (Sus scrofa)
  Activity: inactive
Plasma
  PPB: 99.67%
2008
  RatioGI50: 1
Mus musculus [4]
  Activity: Non-toxic
NCI-H417
  GI50: 4 nM
Mus musculus [5]
  CL: 2.48 L/h/kg
